High-throughput results from PubChem BioAssay.
PolyA inh: inhibitors of polyadenylation in S. cerevisiae. S. cerevisiae SKY197-pL101 polyadenylation reporter, beta-gal luminescence; efflux-impaired pdr1/pdr3 knockout yeast; score 100 = 6 SD above DMSO. activity score, % at 12 µM. actives 0.02% (n = 300,000);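 active means lowest replicate activity score at least 50, where 100 means six control SD above control mean; inconclusive means lowest score under 50 but half or more replicates reach 50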;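 further: yeast exposed to compound for 9 h at 30 °C; higher score means more reporter readthrough which indicates perturbed polyadenylation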
Calb FLC: affects C. albicans growth with fluconazole; C. albicans CaCi-2 (fluconazole-resistant clinical isolate) + fluconazole, Alamar Blue growth, 48 h; growth inhibition, % (no concentration beside the values); actives 0.57% (n = 300,000); AID 1979;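 active means growth inhibition above about 58% in most replicates, limit read from the data, passing the limit was not always enough; inconclusive means exactly half the replicates above a set limit; inactive means most replicates below a set limit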;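 further: all wells also contain fluconazole at 8 µg/ml as a sub-toxic cotreatment; 0% = median of DMSO wells and 100% = median of geldanamycin control wells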
NALP1 inh: blocks the NALP1 inflammasome reconstituted in yeast | S. cerevisiae NALP1/ASC/caspase-1 growth, X-gal OD620, 72 h | inhibition, % at 10 µM | actives 0.61% (n = 280,000) | AID 2071; in the data active means inhibition mostly above about 24%, no sharp cut-off; inactive means mostly below about 32%
NALP3 yeast inh: inhibitors of NALP3 inflammasome in yeast. inhibition, % at 10 µM. Yeast reconstituted NLRP3/ASC/caspase-1, beta-gal luminescence, 24 h. actives 0.39% (n = 330,000);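 active means inhibition of 50% or more; inactive means inhibition below 50%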;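 further: plate controls were induced DMSO wells for no effect and uninduced yeast grown without galactose for full effect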
L major viab: Leishmania major promastigote growth inhibition | inhibition, % at 10 µM | Leishmania major promastigotes, resazurin fluorescence viability | actives 9% (n = 200,000); in the data active means inhibition above about 50%;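 further: promastigotes grown with compound for 44 hours at 28 °C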
T cruzi inh: T. cruzi replication inhibition; T. cruzi beta-gal in NIH3T3, luminescence, 90 h; inhibition, % (no concentration beside the values); actives 1.4% (n = 300,000); AID 1885;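 active means mean inhibition across valid replicates above about 55%, limit read from the data; inconclusive means mean below that limit but half or more replicates reach it; inactive means mean below it, under half of replicates reach it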;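 further: signal also drops with host cell toxicity which is not excluded here; 0% = plate median of DMSO wells and 100% = zero luminescence signal; higher percent means less beta-gal luminescence so fewer parasites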
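assay system = mouse NIH/3T3 fibroblasts infected with β-gal-expressing T. cruzi Tulahuen C4 | input = 5,000 NIH/3T3 host cells per well | buffer or medium = DMEM plus 2% FBS | timing = 3 h host attachment, then at least 90 h co-culture | measured by = GalScreen luminescence, 60 min | evaluation = luminescence reflecting intracellular parasite burden, expressed as percent inhibition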
* marks the source's active call; other numbers are inactive results; ? = inconclusive; / = no result shown. This is one part of a sample in which hits are shown more often than they occur.

SMILES	PolyA inh	Calb FLC	NALP1 inh	NALP3 yeast inh	L major viab	T cruzi inh
CC(C)(C)n1nnnc1C(c1ccc(C#N)cc1)N1CCCC2(CCCCC2)C1 (configuration not stated)	1	19	-1	13	78*	4
Cc1ccsc1/C=C/C1=Cc2c(sc(NC(=O)CSc3n[nH]c(N)n3)c2C#N)C(C)(C)C1	-20	25	0	13	100*	16
Cc1cccc(C(=O)N2CCN(S(=O)(=O)N3CCCCCC3)CC2)c1	-5	-7	14	14	/	1
O=C(Nc1nnc(-c2cccs2)o1)c1ccc(S(=O)(=O)N2CCOCC2)cc1	-4	8	-13	2	28	-25
CC1CCN(c2cc(N3CCC(C)CC3)c([N+](=O)[O-])cc2/C=C(\C#N)c2nn(-c3ccccc3)c(N)c2C#N)CC1	-12	-4	4	17	-4	2
Cc1ccc(-n2cc(CN3CCC(CO)(Cc4cccc(C(F)(F)F)c4)CC3)cn2)cc1	4	7	15	39	99*	61*
Cc1ccc(C)c(N2CCN(C(=O)c3ccc(Cn4c(=O)[nH]c5ccccc5c4=O)cc3)CC2)c1	-9	38	2	-2	98*	65*
Cc1ccc(CCNC(=O)CN(C)S(=O)(=O)c2cnc[nH]2)cc1	23	-16	10	1	0	-9
O=C(CCNS(=O)(=O)c1ccccc1)N1CCN(c2ccccc2F)CC1	2	-5	-4	4	/	-11
Cc1cccc2cc(CN(CC3CCCO3)C(c3nnnn3Cc3ccco3)C(C)C)c(=O)[nH]c12 (configuration not stated)	2	0	11	11	50*	31
CCCCCCCn1c2c(c(=N)c3c1CCC3)CCCC2	-3	94*	-3	/	100*	59*
CC(C)CC(=O)NC(=S)Nc1cccc(NC(=O)c2ccccc2)c1	-8	25	30	0	100*	-12
C=CCOC(=O)C1=C(C)NC(C)=C(C(=O)OCC=C)C1/C=C/c1ccccc1	-5	6	5	0	100*	13
COc1cccc(C2C(C#N)=C(N)OC3=C2C(=O)CC(c2ccco2)C3)c1OCc1ccc(F)cc1 (configuration not stated)	-18	5	-16	19	76*	32
Cc1cc(NC(=O)c2cc(C3CC3)on2)no1	-12	6	4	14	-4	-14
O=C(NCCCn1ccnc1)c1nc(Cn2cc([N+](=O)[O-])cn2)no1	-17	-16	31	6	/	-8
Cc1ccc2[nH]c(=O)c(CN(CCCN3CCOCC3)C(=O)Nc3cccc(Cl)c3)cc2c1	-4	-16	18	8	39	18
COc1ccccc1NC(=O)COC(=O)CCC(=O)c1cccs1	/	/	/	-3	/	/
CCn1c(=O)oc2cc(NC(=O)CCl)ccc21	-13	4	4	43	70*	28
O=C(Nc1ccccc1Cl)C1CCN(S(=O)(=O)c2cccc3nonc23)CC1	-9	-1	37*	27	/	-19
COc1cc(/C=N/n2nnnc2N)ccc1OCc1c(C)no[n+]1[O-]	27	-1	23	1	54*	-6
CCN(CC)S(=O)(=O)c1cc(NC(=O)COC(=O)c2ccc(NC(=O)CC#N)cc2)ccc1C	-16	20	9	4	-11	2
COc1ccc(OC)c(Nc2c3ccccc3nc3ccccc23)c1	-2	17	22	7	/	43
CCN1CCN(c2ccc(S(=O)(=O)N(CC)CC)cc2[N+](=O)[O-])CC1	-1	-49	42	17	95*	18
COc1ccc(C2(CNC(=O)Cc3ccc(OC)c(OC)c3)CCOCC2)cc1	29	-3	25*	17	-2	-3
SMILES	PolyA inh	Calb FLC	NALP1 inh	NALP3 yeast inh	L major viab	T cruzi inh
CCOc1ccccc1CN(CCc1ccc2c(c1)OCO2)Cc1ccccn1	-1	-14	-9	-7	82*	1
CCCCc1ccc(NC(=S)Nc2ccc(Nc3ccc(OC)cc3)cc2)cc1	-15	-27	20	35	60*	42
CCOCc1c(C(=O)NC2CCCCCC2)oc2ccccc12	-19	-5	5	15	11	7
Cc1cc(Nc2cccc(Cl)c2)c2ccccc2n1	-5	4	15	28	/	29
Cc1cccc(NC(=O)CN(CC2CCCO2)C(=O)c2cc(S(=O)(=O)N(C)C)ccc2F)c1C (configuration not stated)	/	/	/	3	/	/
O=C(COc1cccnc1[N+](=O)[O-])Nc1cccc(S(=O)(=O)N2CCCCC2)c1	-2	16	23	2	1	15
CC(=O)NC1(C(F)(F)F)C(=O)Nc2c1c(=O)[nH]c(=O)n2CC(C)C (configuration not stated)	-12	-4	-30	3	-7	-7
CCCC(=O)NC(c1ccccc1)c1ccc2cccnc2c1O (configuration not stated)	1	86*	18	11	/	58*
CCC1(c2ccccc2)NC(=S)N(c2ccc(C)cc2)N1 (configuration not stated)	-9	106*	6	14	22	-9
COP(=O)(OC)c1nc(-c2cccc3ccccc23)oc1NCCc1ccccc1	-1	-3	6	12	71*	27
COc1ccc(-n2c(COc3ccccc3)nnc2SCc2ccc(C#N)cc2)cc1	-19	8	-2	3	100*	31
COc1cc(OC)cc(C(=O)NCCCCc2ccccc2)c1	2	9	/	10	/	22
CCOc1cc(/C=N/N=C(/N)c2nonc2N)cc(Br)c1OCc1ccc(Cl)cc1	2	-5	24	18	10	29
CCN(CC)CCNCc1cc(Br)ccc1OCC(=O)NCc1ccccc1	2	-16	1	13	13	16
Cc1ccc(N2C(=O)C3CCC(C)(C2=O)C3(C)C)cc1C (configuration not stated)	-5	0	20	10	1	-5
Nc1nnc(SCC(=O)Nc2sc3c(c2C(=O)c2ccccc2)CCCC3)s1	4	15	19	18	57*	-36
COc1cc(C(C(=O)NC(C)(C)C)N(Cc2ccccc2)C(=O)c2cnccn2)cc(OC)c1OC (configuration not stated)	14	-1	-7	-1	-3	-10
CC(=O)Nc1ccc(NC(=O)c2ccccc2Sc2ccc([N+](=O)[O-])cc2Cl)cc1	0	4	14	-12	94*	36
CCOC(=O)C[C@H]1c2ccccc2S(=O)(=O)N1c1cccc(OC)c1	19	5	/	6	/	-3
O=C(Nc1cccc(-c2ccc(N3CCOCC3)nn2)c1)c1ccc(Cl)cc1	12	6	/	3	/	5
CN(C)C(C)(C)C#CCC(c1ccccc1)c1ccccc1	7	-12	64*	29	100*	17
